Results on 14 molecules are retold here after ChEMBL document CHEMBL1125485, “Inhibitors of blood platelet cAMP phosphodiesterase. 2. Structure-activity relationships associated with 1,3-dihydro-2H-imidazo[4,5-b]quinolin-2-ones substituted with functionalized side chains” (J Med Chem, 1992).

The term EC50 denotes the concentration needed to bring the measured effect to its halfway point. Read a low EC50 as an effect from little substance. The IC50 is the concentration needed to halve the response being measured. A higher IC50 goes with weaker potency in that assay. Broadly, the ED50 is the midpoint of the dose-response relation. Read a high ED50 as weaker potency. As usually defined, the inhibition in vivo is the change of the read-out against control, counted positive when it falls.

The structures appear in SMILES notation.

For assay [1], the species on record is Oryctolagus cuniculus. Nature of the assay: Inhibition of ADP-induced platelet aggregation in rabbit platelet rich plasma (PRP). It counts as functional. The gist of the method:
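Rabbit platelet-rich plasma, aggregation triggered by ADP or collagen after 3 min preincubation of PRP with drug. […] Single or duplicate determinations, reference agent included.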

Assay [2] concerns the target T1, Phosphodiesterase 3 (Homo sapiens, UniProt Q14432+Q13370). Nature of the assay: Inhibition of human platelet PDE by inhibiting cyclic Adenosine monophosphate (cAMP) hydrolysis.
For assay [3], the species on record is Rattus norvegicus. Nature of the assay: Oral efficacy in rats using the ex vivo aggregatory protocol. It is filed as functional. The gist of the method:
(§1)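 Rats given compound orally, then ADP-induced platelet aggregation measured ex vivo.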

For assay [4], the species on record is Oryctolagus cuniculus. Nature of the assay: Inhibition of platelet aggregation using collagen as activating agent in rabbit platelet rich plasma (PRP). It is filed as functional. The gist of the method:
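Rabbit platelet-rich plasma, aggregation triggered by ADP or collagen after 3 min preincubation of PRP with drug. Single or duplicate determinations, reference agent included.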

For assay [5], the system named is Rattus norvegicus. Nature of the assay: Percent inhibition of oral efficacy in rats using the ex vivo aggregatory protocol at 10 mg/kg. It counts as functional. The essentials:
as §1

For assay [6], the target named is cGMP-dependent 3',5'-cyclic phosphodiesterase (Homo sapiens, UniProt O00408). As to the kind of experiment: Inhibition of human platelet PDE by inhibiting cyclic Guanosine monophosphate (cGMP) hydrolysis.
Sequence of cGMP-dependent 3',5'-cyclic phosphodiesterase (O00408 whole entry): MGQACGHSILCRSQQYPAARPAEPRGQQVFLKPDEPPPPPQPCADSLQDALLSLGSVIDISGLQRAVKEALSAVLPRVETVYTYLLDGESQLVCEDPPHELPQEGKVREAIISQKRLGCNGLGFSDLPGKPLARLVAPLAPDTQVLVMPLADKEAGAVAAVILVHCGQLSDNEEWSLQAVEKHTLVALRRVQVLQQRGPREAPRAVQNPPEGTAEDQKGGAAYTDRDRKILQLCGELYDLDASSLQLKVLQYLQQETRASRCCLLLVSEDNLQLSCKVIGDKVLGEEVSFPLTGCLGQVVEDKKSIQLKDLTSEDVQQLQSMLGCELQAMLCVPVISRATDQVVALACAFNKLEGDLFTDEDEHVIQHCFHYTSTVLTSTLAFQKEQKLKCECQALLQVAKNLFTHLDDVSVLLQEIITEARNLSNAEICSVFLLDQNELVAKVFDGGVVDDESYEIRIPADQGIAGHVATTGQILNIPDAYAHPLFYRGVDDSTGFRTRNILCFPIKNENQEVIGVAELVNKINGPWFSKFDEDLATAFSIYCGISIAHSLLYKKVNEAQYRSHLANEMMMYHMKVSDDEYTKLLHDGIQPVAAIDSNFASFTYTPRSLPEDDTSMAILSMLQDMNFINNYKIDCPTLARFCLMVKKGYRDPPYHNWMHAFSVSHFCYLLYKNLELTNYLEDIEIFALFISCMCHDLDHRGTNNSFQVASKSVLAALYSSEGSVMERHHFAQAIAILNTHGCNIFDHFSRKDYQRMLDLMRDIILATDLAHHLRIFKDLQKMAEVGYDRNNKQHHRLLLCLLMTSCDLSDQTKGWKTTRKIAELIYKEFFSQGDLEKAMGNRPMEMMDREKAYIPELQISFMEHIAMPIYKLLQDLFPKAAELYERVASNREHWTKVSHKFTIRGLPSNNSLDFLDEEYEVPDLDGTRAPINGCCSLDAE
Assay [7] concerns Canis familiaris. As to the kind of experiment: Inhibition of coronary artery occlusion (mean area under flow time curve) in anesthetized dog at 0.1 mg/kg. The conditions noted are these: Canis lupus familiaris. It is filed as functional. The essentials: (§2)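 Modified Folts-type coronary stenosis-occlusion model of large-vessel thrombosis; read-out mean area under flow-time curve (% seconds) compared with vehicle-treated animals, as percent inhibition of thrombus formation. Five animals.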

Assay [8] has as its system Canis familiaris. As to the kind of experiment: Inhibition of coronary artery occlusion (mean area under flow time curve) in anesthetized dog at 0.01 mg/kg. It counts as functional. Particulars: Canis lupus familiaris. The essentials:
as §2

In assay [9] the test system is Canis familiaris. As to the kind of experiment: Inhibition of coronary artery occlusion (mean area under flow time curve) in anesthetized dog at 0.03 mg/kg. It is filed as functional. The conditions noted are these: Canis lupus familiaris. The gist of the method: as §2
The subject of assay [10] is Oryctolagus cuniculus. Nature of the assay: Inhibition of thrombus formation (mean thrombus area) in conscious rabbits at 3.0 mg/kg. It is filed as functional. Particulars: values are per cent of control. The gist of the method: (§3)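 Conscious rabbit ear biolaser model: ruby laser induces microvascular thrombi. Predose mean thrombus area from 10 vessels, then compound given orally as suspension in H2O/Tween 20 and 10 trials repeated 2 h later in the same rabbit; percent inhibition versus predose. At least three rabbits.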

The test system of assay [11] is Oryctolagus cuniculus. As to the kind of experiment: Inhibition of thrombus formation (mean thrombus area) in conscious rabbits at 1.0 mg/kg. It counts as functional. The conditions noted are these: values are per cent of control. The gist of the method: as §3
In assay [12] the test system is Oryctolagus cuniculus. Nature of the assay: Inhibition of thrombus formation (mean thrombus area) in conscious rabbits at 0.3 mg/kg. It is filed as functional. Particulars: values are per cent of control. The essentials: as §3
Assay [13] concerns the target T1, Phosphodiesterase 3. Nature of the assay: Inhibition of human platelet PDE cAMP hydrolysis.
The test system of assay [14] is Canis familiaris. Nature of the assay: Inhibition of coronary artery occlusion (mean area under flow time curve) in anesthetized dog at 0.3 mg/kg. It is filed as functional. The conditions noted are these: Canis lupus familiaris. The essentials: as §2
The test system of assay [15] is Oryctolagus cuniculus. As to the kind of experiment: Inhibition of thrombus formation (mean thrombus area) in conscious rabbits at 10.0 mg/kg. It counts as functional. Particulars: values are per cent of control. The essentials: as §3

On to `CN(C)C(=O)CCCOc1ccc2[nH]c3nc(O)nc-3cc2c1`, for which the EC50 in assay [1] came to 4770 nM; in [4] it was 950 nM. The 50% inhibitory concentration (IC50) in assay [2] is 40 nM. The ED50 in [3] was more than 10 mg/kg.
With `COC(=O)CCCCc1ccc2[nH]c3nc(O)nc-3cc2c1`, the IC50 in assay [2] stood at 900 nM. Besides, the inhibition in vivo at 10 mg/kg in assay [5] amounted to 29%. For the same molecule, the ED50 in assay [3] was more than 10 mg/kg. Also, the EC50 in [4] is 270 nM.
Regarding `O=C(CCCOc1ccc2[nH]c3nc(O)nc-3cc2c1)NC12C[C@H]3C[C@@H](C1)C[C@@H](C2)C3`, the results for the IC50 in [6] and in [2] were 100000 nM and 1 nM, respectively. In addition, the 50% effect level in assay [3] (ED50) was put at a dose of 4 mg/kg. Besides, in assay [4], it took 50 nM to reach a half-maximal effect (EC50).
Take `Cn1c(O)nc2cc3cc(OCCCC(=O)O)ccc3nc21`: the half-maximal inhibitory concentration (IC50) in assay [2] was determined as 1000 nM. Besides, in assay [5], the inhibition in vivo at 10 mg/kg turned out to be 59%. Also, in assay [3], the ED50 is less than 10 mg/kg. Further, a half-maximal effect in assay [4] (EC50) was put at 100 nM.
As to `CN(C(=O)CCCCOc1ccc2nc3nc(O)n(C)c3cc2c1)C1CCCCC1`, the IC50 in assay [6] came to 60000 nM; in assay [2] it was 500 nM. In addition, the ED50 in assay [3] came out at 10 mg/kg.
With `Cn1c(O)nc2nc3ccc(OCCCC(=O)O)cc3cc21`, the results for the IC50 in [6] and in [2] were 10000 nM and 600 nM, respectively. In addition, the median effective dose (ED50) in assay [3] was more than 10 mg/kg. The same molecule displayed an EC50 in assay [4] of more than 106000 nM.
Regarding `O=C(O)CCCOc1ccc2[nH]c3nc(O)nc-3cc2c1`, the inhibition in vivo at 0.1 mg/kg in assay [7] was determined as 111%. This molecule also showed a concentration for half-maximal inhibition (IC50) in [6] of 30000 nM. The inhibition in vivo at 0.01 mg/kg in [8] turned out to be 89%. In addition, the inhibition in vivo at 0.03 mg/kg in [9] is 115%. The molecule further displayed a response, % of control at 3 mg/kg in assay [10] of 65%. Moreover, in assay [11], the response, % of control at 1 mg/kg amounted to 70%. Also, the response, % of control at 0.3 mg/kg in assay [12] is 144%.
In the case of `O=C(O)COc1ccc2[nH]c3nc(O)nc-3cc2c1`, the figures for the IC50 in assay [6] and in [2] were 50000 nM and 70 nM, respectively. For the same molecule, in assay [5], the inhibition in vivo at 10 mg/kg worked out at 61%. In addition, in assay [3], the ED50 was less than 10 mg/kg. The concentration giving a half-maximal response (EC50) in [4] was 760 nM.
Regarding `Cn1c(O)nc2nc3ccc(OCCCC(=O)NC4CCCCC4)cc3cc21`, the 50% inhibitory concentration (IC50) in [6] is more than 100000 nM; in assay [13], 700 nM. For the same molecule, in assay [4], the EC50 is 20 nM.
As to `OCCCCOc1ccc2[nH]c3nc(O)nc-3cc2c1`, the IC50 is 20000 nM in [6] and 6 nM in assay [2]. Further, the inhibition in vivo at 10 mg/kg in [5] came out at 47%. The ED50 in assay [3] is more than 10 mg/kg. In assay [4], this molecule had an EC50 of 33 nM.
For the molecule `O=C1CN2Cc3c(ccc(Cl)c3Cl)N=C2N1` [ANAGRELIDE], the inhibition in vivo at 0.1 mg/kg in [7] was determined as 106%. For the same molecule, the inhibition in vivo at 0.03 mg/kg in assay [9] worked out at 72%. Also, the inhibition in vivo at 0.3 mg/kg in [14] was found to be 117%. This molecule returned a response, % of control at 3 mg/kg in assay [10] of 68%. Besides, the response, % of control at 1 mg/kg in [11] was found to be 98%. This molecule displayed a response, % of control at 10 mg/kg in assay [15] of 49%.
Regarding `O=C(CCCOc1ccc2[nH]c3nc(O)nc-3cc2c1)N1CCCCC1`, the IC50 in assay [6] was more than 100000 nM; in assay [2], 20 nM. Moreover, in assay [5], the inhibition in vivo at 10 mg/kg came out at 57%. In assay [3], this molecule yielded a median effective dose (ED50) of less than 10 mg/kg.
Take `COC(=O)CN(C(=O)CCCOc1ccc2[nH]c3nc(O)nc-3cc2c1)C1CCCCC1`: the IC50 was 5500 nM in [6] and 0.5 nM in assay [2]. Besides, it took a dose of 3 mg/kg to reach the 50% effect level in [3] (ED50). This molecule also yielded an EC50 in assay [4] of 2 nM.
With `Oc1nc2cc3cc(OCCCCc4nnnn4C4CCCCC4)ccc3[nH]c-2n1`, the IC50 in assay [6] is more than 100000 nM; in assay [2], 4 nM. Moreover, the inhibition in vivo at 10 mg/kg in assay [5] amounted to 44%. The molecule further gave an EC50 in [4] of 45 nM.
